The results in this text go back to PubChem BioAssay.

Structures are written as SMILES. Activity calls are given as the source filed them.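 The calls were made as follows, unless noted: active = NADPH fluorescence slope more negative than the mean of all samples by about 3 SD, 99.7% confidence; inactive = the rest.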

Experiment [1] in a line: inhibitors of TNFa-induced NFkB p65 translocation, primary screen, imaging, HUVEC, MLSMR starter and 10KST1 sets (AID 438;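 active = inhibition above 20% together with a positive visual image hit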;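 also: compound added about 3h40 before a 20 min TNFalpha stimulation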;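 as to inhibition: signal is the nuclear over cytoplasmic p65 intensity ratio per well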). Conditions: HUVEC TNFa-induced p65 nuclear translocation; cell count: measured here: nuclei count (cytotoxicity indicator), at 2.08 µM; inhibition: at 2 µM, stronger effect = higher value, 0% TNFa-plus-vehicle, 100% no-TNFa wells.
The nature of experiment [2]: endothelial E-selectin expression blockers – imaging, HUVEC, immunofluorescence, MLSMR starter and 10KST1 sets, primary screen (AID 487;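 active = visually confirmed hit in the image check and inhibition above 20%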;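 as to inhibition: signal is fraction of cell area covered by stained E-selectin grains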;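 as to nuclei count: 100% = median nuclei count of all wells on the same plate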). Conditions: HUVEC TNFalpha-induced E-selectin immunofluorescence imaging, at 2 µM; inhibition: stronger effect = higher value; nuclei count: measured here: cell number, toxicity.
Experiment [3] is described as follows: Primary imaging screen for DUSP6 inhibitors that restore phospho-Erk in transfected HeLa cells, chemical complementation (AID 609;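 active = compounds giving at least 50% inhibition in the cell-based MKP-3 phosphatase rescue imaging test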;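 as to inhibition: phospho-Erk level distribution per well compared with pooled transfected vehicle control wells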). The conditions noted are these: HeLa MKP-3 transfected, phospho-Erk imaging KS statistic, at 10 µM, cells stimulated with TPA for 15 min.
For experiment [4], the target named is Dual specificity protein phosphatase 6 (Homo sapiens) (UniProt Q16828). The experiment is described as above. Conditions: HeLa MKP-3 transfected, phospho-Erk imaging KS statistic; at 10 µM; stronger effect = higher value; cells stimulated with TPA for 15 min.
Experiment [5] has as its target Voltage-gated potassium channel subunit beta-2 (Rattus norvegicus) (UniProt P62483). Description: inhibitors of rat Kvbeta2 reductase activity – biochemical, NADPH fluorescence, primary screen (AID 622;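 active = fluorescence slope higher than the sample average by over 3 SD, cut at about -0.22 in these data, passing the limit was not always enough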;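 also: slope of raw intensity against log time taken from 70 to 1610 s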). The conditions noted are these: recombinant KvBeta, 4-cyanobenzaldehyde reduction, at 10 µM, stronger effect = higher value.
Experiment [6] shares this target. Description: enhancers of rat Kvbeta2 NADPH turnover – biochemical, NADPH fluorescence, primary screen (AID 623).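 Also: fluorescence intensity change per second fitted from 20 to 320 s.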 The conditions noted are these: Recombinant KvBeta, NADPH fluorescence decrease slope, 10 min; at 10 µM; stronger effect = lower value.
The target of experiment [7] is Muscarinic acetylcholine receptor M4 (Homo sapiens) (UniProt P08173). Briefly: M4-linked GIRK flux change, two-sided – cell-based, HEK293 M4/GIRK, thallium flux, BTC-AM, M4 allosteric agonist project, primary screen (AID 625;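 active = fluorescence slope after compound addition differing from the mean of all tested samples at 99.7% confidence, mostly higher but some lower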;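 also: thallium influx through GIRK channels coupled to M4 in HEK293 cells with BTC-AM dye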). The conditions noted are these: at 10 µM, actives lie on both sides. In outline:
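Material: HEK293 cells with M4 receptor and GIRK channels; Times: cells overnight at 37 °C, BTC-AM loading 1 h, reads 2 min total; Technique: kinetic BTC-AM fluorescence sampled at 1 Hz, 10 s pre-addition baseline; Read-out basis: slope over 15–24 s of trace normalized to starting intensity; Controls: carbachol positive, DMSO negative.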

The nature of experiment [8]: inhibitors of larval lipid processing in zebrafish, primary screen, whole organism, PED6 fluorescence, gall bladder and intestine (AID 686;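 active = a full or partial loss of lipid-probe fluorescence in the fish gall bladder, intestine or both, judged by eye; inactive = no fluorescence loss, or compound toxic to the fish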;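 also: larvae 5 to 7 days old with five fish per well; signal comes from phospholipase A2 cleavage of quenched PED6 carried via bile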). Conditions: Zebrafish larvae PED6 lipid processing, fluorescence scoring; screened at 20 µM (by protocol). In short, it runs like this: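 Incubation: overnight exposure of larvae to compound plus PED6 / Test system: live zebrafish larvae aged 5-7 days, whole organism / Amount: 5 larvae per well / Read-out basis: visual per-well fluorescence inhibition score / Signal: visual fluorescence microscopy scoring of gall bladder, gut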

Experiment [9] can be described thus: loss of swimming-algae plug formation – whole organism, Chlamydomonas reinhardtii, WT vs cilia-less mutant, absorbance, 96-well, primary screen (AID 463189;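 active = inhibition at or above 50% relative to wild type and mutant plate controls; inactive = inhibition below 50%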;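 also: 0% = wild type cc124 cells in DMSO and 100% = ciliumless bld1 mutant cells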). The conditions noted are these: Chlamydomonas reinhardtii gravitaxis, OD600 absorbance, 2 days; at 10 µM; stronger effect = higher value.
[10] abbreviates: measured here: cell density z-score.
Where [11] appears, read: measured here: nuclear c-Myc green intensity z-score.
Where [12] appears, read: measured here: nuclear pErk red intensity z-score, stronger effect = higher value.

Voltage-gated potassium channel subunit beta-2 (Rattus norvegicus), sequence (P62483 whole entry, looked up): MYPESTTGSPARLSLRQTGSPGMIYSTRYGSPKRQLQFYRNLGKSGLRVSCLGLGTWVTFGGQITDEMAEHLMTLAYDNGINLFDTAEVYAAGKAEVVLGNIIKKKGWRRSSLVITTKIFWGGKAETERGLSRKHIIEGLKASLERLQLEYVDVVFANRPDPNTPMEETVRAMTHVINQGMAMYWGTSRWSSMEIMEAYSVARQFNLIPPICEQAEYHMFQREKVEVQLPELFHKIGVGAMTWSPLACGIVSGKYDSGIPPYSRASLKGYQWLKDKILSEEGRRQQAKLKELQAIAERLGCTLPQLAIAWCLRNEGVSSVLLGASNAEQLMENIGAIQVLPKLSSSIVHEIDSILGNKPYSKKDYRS
Dual specificity protein phosphatase 6 (Homo sapiens), sequence (Q16828 whole entry, looked up): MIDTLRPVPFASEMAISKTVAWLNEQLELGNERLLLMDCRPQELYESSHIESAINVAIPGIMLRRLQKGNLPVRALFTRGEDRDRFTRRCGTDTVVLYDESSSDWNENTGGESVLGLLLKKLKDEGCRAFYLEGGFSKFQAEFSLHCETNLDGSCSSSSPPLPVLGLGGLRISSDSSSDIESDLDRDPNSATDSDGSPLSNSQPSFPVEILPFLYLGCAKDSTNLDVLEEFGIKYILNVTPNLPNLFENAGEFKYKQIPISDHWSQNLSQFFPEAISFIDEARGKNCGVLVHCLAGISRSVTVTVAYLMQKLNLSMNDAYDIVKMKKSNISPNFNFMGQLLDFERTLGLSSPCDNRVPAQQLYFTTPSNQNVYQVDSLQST
Muscarinic acetylcholine receptor M4 (Homo sapiens), sequence (P08173 whole entry, looked up): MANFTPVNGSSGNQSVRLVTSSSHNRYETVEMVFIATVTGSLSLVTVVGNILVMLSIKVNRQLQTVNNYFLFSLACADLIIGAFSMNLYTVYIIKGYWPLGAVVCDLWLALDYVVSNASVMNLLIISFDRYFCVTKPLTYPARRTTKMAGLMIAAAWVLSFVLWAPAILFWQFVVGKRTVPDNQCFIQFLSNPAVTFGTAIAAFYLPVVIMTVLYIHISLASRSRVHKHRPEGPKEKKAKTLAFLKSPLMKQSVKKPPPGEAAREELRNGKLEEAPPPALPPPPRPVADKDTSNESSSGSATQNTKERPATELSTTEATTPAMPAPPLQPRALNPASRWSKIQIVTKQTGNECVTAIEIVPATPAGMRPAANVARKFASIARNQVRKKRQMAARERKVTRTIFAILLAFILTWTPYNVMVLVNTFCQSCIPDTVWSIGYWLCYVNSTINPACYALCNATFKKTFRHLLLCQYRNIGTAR

Regarding `O=c1[nH]c2cnccc2n1-c1ccccc1`, the cell count in [1] came to 546. Moreover, the inhibition (usually the change of the read-out against control, counted positive when it falls) is 1.5% (inactive) in experiment [1], -390% (inactive) in experiment [2], 9.91% (inactive) in experiment [4] and -6.57% (inactive) in experiment [9]. For the same molecule, in [2], the nuclei count was determined as 162%. In addition, the z-score is 1.25 in experiment [3] (setting [10]), -0.89 in experiment [3] (setting [11]) and -1.07 in [3] (setting [12]). Also, the figures for the fluorescence slope in experiment [5] and in experiment [7] were -0.404 (inactive) and 0.00569 (inactive), respectively. For the same molecule, the NADPH fluorescence slope in experiment [6] is -4.6e-05 (inactive). The result in experiment [8] was inactive.

`CC1(C)Cc2ccccc2-c2c1c(=O)n(-c1ccccc1)c1nnnn21`: the cell count in experiment [1] was 624. The inhibition in [1] was 8.6% (inactive); in experiment [2] it was -45% (inactive); in experiment [4] it was 4.72% (inactive); in [9], 13.9% (inactive). Also, the nuclei count in experiment [2] worked out at 92.5%. Further, the results for the z-score in experiment [3] (setting [10]), in [3] (setting [11]) and in experiment [3] (setting [12]) were 0.648, -0.29 and -0.398, respectively. Besides, the fluorescence slope was -0.51 (inactive) in [5] and 0.00444 (inactive) in [7]. Besides, the NADPH fluorescence slope in experiment [6] is -1.7e-05 (inactive). Besides, the molecule was classed as inactive in experiment [8].

Turning to `COC(=O)NCC12CC3CC(C1)CC(CNC(=O)OC)(C3)C2`, the cell count in experiment [1] worked out at 541. The inhibition in experiment [1] was 2.3% (inactive); in [2], -75% (inactive); in [4], 5.42% (inactive); in [9], -5.97% (inactive). Further, in [2], the nuclei count amounted to 122%. The z-score is 0.785 in [3] (setting [10]), 1.4 in experiment [3] (setting [11]) and -1.34 in [3] (setting [12]). For the same molecule, the figures for the fluorescence slope in experiment [5] and in [7] were -0.467 (inactive) and 0.00455 (inactive), respectively. Besides, the NADPH fluorescence slope in experiment [6] is -0.0001 (inactive). The molecule was called inactive in experiment [8].

On to `CCN(CC)Cc1cc(C(C)=O)ccc1OCC(C)C`, for which, in experiment [1], the cell count is 639. The inhibition is 1.8% (inactive) in experiment [1], 3.7% (inactive) in experiment [2], -5.62% (inactive) in experiment [4] and 29.4% (inactive) in [9]. In experiment [2], this molecule showed a nuclei count of 164%. Also, the z-score was -0.466 in [3] (setting [10]), 0.382 in experiment [3] (setting [11]) and -0.997 in experiment [3] (setting [12]). For the same molecule, the fluorescence slope is -0.462 (inactive) in [5] and 0.00565 (inactive) in experiment [7]. In addition, in [6], the NADPH fluorescence slope is -4.7e-05 (inactive). Moreover, the result in experiment [8] was inactive.

Consider `Cc1ccc2cc(CNC(C)(C)C)c(=O)[nH]c2c1`, for which the cell count in [1] amounted to 632. Moreover, the inhibition in experiment [1] is -4.2% (inactive); in experiment [2], -5% (inactive); in experiment [4] it was 7.7% (inactive); in experiment [9] it was 2.56% (inactive). Moreover, the nuclei count in [2] was determined as 141%. The values for the z-score in [3] (setting [10]), in [3] (setting [11]) and in experiment [3] (setting [12]) were -0.205, -0.75 and -0.413, respectively. For the same molecule, the fluorescence slope in experiment [5] was -0.493 (inactive); in experiment [7] it was 0.00705 (inactive). In experiment [6], the NADPH fluorescence slope is -3.2e-05 (inactive). For the same molecule, in experiment [8], the result was inactive.

As for `CCSc1nnc(NC(=O)C(C(F)(F)F)C(F)(F)F)s1`, the cell count in experiment [1] stood at 702. The inhibition in [1] was -5% (inactive); in [2], -40.7% (inactive); in experiment [4], -0.233% (inactive); in experiment [9], 21.1% (inactive). The same molecule yielded a nuclei count in experiment [2] of 146%. Further, the figures for the z-score in [3] (setting [10]), in [3] (setting [11]) and in experiment [3] (setting [12]) were -0.0594, -1.31 and -1.04, respectively. In addition, the fluorescence slope in experiment [5] is -0.449 (inactive); in experiment [7], 0.00555 (inactive). Further, the NADPH fluorescence slope in [6] is -4.7e-05 (inactive). For the same molecule, the molecule was classed as inactive in experiment [8].

For `CC(=O)c1ccc(C#CC(C)(C)O)s1`, the cell count in experiment [1] was found to be 496. The inhibition in experiment [1] is -2.5% (inactive); in [2] it was -51.1% (inactive); in [4], -3.97% (inactive); in [9] it was -7.15% (inactive). This molecule registered a nuclei count in [2] of 126%. The z-score in experiment [3] (setting [10]) is -0.749; in [3] (setting [11]), 0.398; in [3] (setting [12]), 0.00406. In addition, the fluorescence slope is -0.386 (inactive) in [5] and 0.00521 (inactive) in experiment [7]. The NADPH fluorescence slope in [6] was -7.4e-05 (inactive). In addition, the call in experiment [8] was inactive.
